ChEMBL document CHEMBL5030505, “Assessment of NR4A Ligands That Directly Bind and Modulate the Orphan Nuclear Receptor Nurr1” (J Med Chem, 2020)

What was measured:
Type in all cases: cell-based
[1] = target: Nuclear receptor subfamily 4 group A member 2 (Homo sapiens) (UniProt P43354); assay: Modulation of full length human Nurr1 expressed in PC12 cells co-transfected with RXRalpha and luciferase reporter plasmid harboring NBRE response element assessed as increase in luciferase activity incubated for 18 hrs by luciferase reporter-gene assay; conditions: PC-12, filed as modulator
Method in brief: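 PC12 cells were grown at 37°C and 5% CO2 in […] medium with 15% horse serum and 2.5% FBS. They were transfected with full-length Nurr1 (1 μg) plus full-length RXRα (1 μg) and 3xNBRE- or 3xNurRE-luciferase reporter (6 μg) for 18 h, then replated at 10,000 cells/well for 4 h. Ligand or vehicle (water, ethanol or DMSO) was added in quadruplicate for 18 h. Luminescence was read as fold change over vehicle. Results are mean ± s.e.m., n=4, from 2 independent experiments, analysed by one-way ANOVA against vehicle.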

[2] = target: Nuclear receptor subfamily 4 group A member 2 (Homo sapiens) (UniProt P43354); assay: Modulation of full length human Nurr1 expressed in PC12 cells co-transfected with luciferase reporter plasmid harboring NBRE response element assessed as increase in luciferase activity incubated for 18 hrs by luciferase reporter-gene assay; conditions: PC-12, filed as modulator
Method in brief: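 Here PC12 cells (FK-12 medium, 15% horse serum, 2.5% FBS, 37°C, 5% CO2) received full-length Nurr1 (2 μg) without RXRα, plus 3xNBRE- or 3xNurRE-luciferase reporter (6 μg), for 18 h. Cells were replated at 10,000/well for 4 h, then treated with ligand or vehicle in quadruplicate for 18 h. Luciferase luminescence was normalized to vehicle-treated cells. Results are mean ± s.e.m. (n=4) from 2 independent experiments, with one-way ANOVA against vehicle.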

[3] = target: Nuclear receptor subfamily 4 group A member 2 (Homo sapiens) (UniProt P43354); assay: Modulation of full length human Nurr1 expressed in SKNBE(2) cells co-transfected with RXRalpha and luciferase reporter plasmid harboring NBRE response element assessed as increase in luciferase activity incubated for 18 hrs by luciferase reporter-gene assay; conditions: SKNBE2, filed as modulator
Method in brief: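 SK-N-BE(2)-C cells were kept in 1:1 EMEM/F12 with 10% FBS at 37°C and 5% CO2. They were cotransfected with full-length Nurr1 (1 μg), full-length RXRα (1 μg) and 3xNBRE- or 3xNurRE-luc reporter (6 μg) for 18 h, replated at 10,000 cells/well for 4 h, and then treated with ligand or vehicle in quadruplicate for 18 h. The readout was luciferase luminescence as fold over vehicle, reported as mean ± s.e.m. (n=4) from 2 independent experiments, one-way ANOVA.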

[4] = target: Nuclear receptor subfamily 4 group A member 2 (Homo sapiens) (UniProt P43354); assay: Modulation of full length human Nurr1 expressed in HEK293T cells co-transfected with RXRalpha and luciferase reporter plasmid harboring NBRE response element assessed as increase in luciferase activity incubated for 18 hrs by luciferase reporter-gene assay; conditions: filed as modulator
Method in brief: (§1)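 Full-length Nurr1 plasmid, alone (2 μg) or 1 μg plus full-length RXRα (1 μg), cotransfected with 3xNBRE- or 3xNurRE-luciferase reporter (6 μg) using Lipofectamine 2000, 18 h. Cells replated at 10,000/well for 4 h. Four ligand concentrations, or vehicle (water, ethanol or DMSO), added in quadruplicate for 18 h. Luciferase read. Fold change vs vehicle, mean ± s.e.m., one-way ANOVA vs vehicle.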

[5] = target: Nuclear receptor subfamily 4 group A member 2 (Homo sapiens) (UniProt P43354); assay: Modulation of full length human Nurr1 expressed in HEK293T cells co-transfected with luciferase reporter plasmid harboring NBRE response element assessed as increase in luciferase activity incubated for 18 hrs by luciferase reporter-gene assay; conditions: filed as modulator; method in brief: as §1
[6] = target: Nuclear receptor subfamily 4immunitygroup A member 1 (Homo sapiens) (UniProt P22736); assay: Modulation of full length human Nur77 expressed in SK-N-BE(2) cells co-transfected with luciferase reporter plasmid harboring NBRE response element assessed as increase in luciferase activity incubated for 18 by luciferase reporter gene assay; conditions: SKNBE2, filed as modulator, time 18.0 hrs
Method in brief: (§2)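 Cells seeded at 1.5 million per 10-cm dish. Next day they were transfected (Lipofectamine 2000) with full-length Nur77 or NOR-1 expression plasmid, either alone (2 μg) or 1 μg plus full-length RXRα (1 μg), and 3xNBRE- or 3xNurRE-luciferase reporter (6 μg), 18 h. Cells replated at 10,000/well, 4 h, then ligand dose response added in quadruplicate for 18 h. Luciferase luminescence read.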

[7] = target: Nuclear receptor subfamily 4 group A member 3 (Homo sapiens) (UniProt Q92570); assay: Modulation of full length human NOR1 expressed in SK-N-BE(2) cells co-transfected with RXRalpha and luciferase reporter plasmid harboring NurRE response element assessed as increase in luciferase activity incubated for 18 by luciferase reporter gene assay; conditions: SKNBE2, filed as modulator, time 18.0 hrs; method in brief: as §2
[8] = target: Nuclear receptor subfamily 4immunitygroup A member 1 (Homo sapiens) (UniProt P22736); assay: Modulation of full length human Nur77 expressed in HEK293 cells co-transfected with RXRalpha and luciferase reporter plasmid harboring NBRE response element assessed as increase in luciferase activity incubated for 18 hrs by luciferase reporter gene assay; conditions: filed as modulator; method in brief: as §2
[9] = target: Nuclear receptor subfamily 4immunitygroup A member 1 (Homo sapiens) (UniProt P22736); assay: Modulation of full length human Nur77 expressed in HEK293 cells co-transfected with RXRalpha and luciferase reporter plasmid harboring NurRE response element assessed as increase in luciferase activity incubated for 18 hrs by luciferase reporter gene assay; conditions: filed as modulator; method in brief: as §2
[10] = target: Nuclear receptor subfamily 4 group A member 3 (Homo sapiens) (UniProt Q92570); assay: Modulation of full length human NOR1 expressed in HEK293T cells co-transfected with RXRalpha luciferase reporter plasmid harboring NurRE response element assessed as increase in luciferase activity incubated for 18 hrs by luciferase reporter gene assay; conditions: filed as modulator
Method in brief: (§3)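 Full-length NOR-1 plasmid was transfected via Lipofectamine 2000, either alone (2 μg) or at 1 μg with full-length RXRα (1 μg). It was paired with a 3xNBRE or 3xNurRE luciferase reporter (6 μg), 8 μg total DNA, for 18 h. Cells were replated at 10,000/well for 4 h, then given a full ligand dose response or vehicle in quadruplicate for 18 h. Luciferase was read; no EC50/IC50 was fitted.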

[11] = target: Nuclear receptor subfamily 4 group A member 3 (Homo sapiens) (UniProt Q92570); assay: Modulation of full length human NOR1 expressed in HEK293 cells co-transfected with luciferase reporter plasmid harboring NBRE response element assessed as increase in luciferase activity incubated for 18 hrs by luciferase reporter gene assay; conditions: filed as modulator; method in brief: as §3
[12] = target: Nuclear receptor subfamily 4 group A member 3 (Homo sapiens) (UniProt Q92570); assay: Modulation of full length human NOR1 expressed in HEK293 cells co-transfected with luciferase reporter plasmid harboring NurRE response element assessed as increase in luciferase activity incubated for 18 hrs by luciferase reporter gene assay; conditions: filed as modulator; method in brief: as §3
[13] = target: Nuclear receptor subfamily 4 group A member 3 (Homo sapiens) (UniProt Q92570); assay: Modulation of full length human NOR1 expressed in HEK293T cells co-transfected with RXRalpha luciferase reporter plasmid harboring NBRE response element assessed as increase in luciferase activity incubated for 18 hrs by luciferase reporter gene assay; conditions: filed as modulator; method in brief: as §3
[14] = target: Nuclear receptor subfamily 4 group A member 3 (Homo sapiens) (UniProt Q92570); assay: Modulation of full length human NOR1 expressed in SK-N-BE(2) cells co-transfected with luciferase reporter plasmid harboring NBRE response element assessed as increase in luciferase activity incubated for 18 by luciferase reporter gene assay; conditions: SKNBE2, filed as modulator, time 18.0 hrs; method in brief: as §2
[15] = target: Nuclear receptor subfamily 4immunitygroup A member 1 (Homo sapiens) (UniProt P22736); assay: Modulation of full length human Nur77 expressed in SK-N-BE(2) cells co-transfected with RXRalpha and luciferase reporter plasmid harboring NBRE response element assessed as increase in luciferase activity incubated for 18 by luciferase reporter gene assay; conditions: SKNBE2, filed as modulator, time 18.0 hrs; method in brief: as §2
[16] = target: Nuclear receptor subfamily 4immunitygroup A member 1 (Homo sapiens) (UniProt P22736); assay: Modulation of full length human Nur77 expressed in PC12 cells co-transfected with RXRalpha and luciferase reporter plasmid harboring NBRE response element assessed as increase in luciferase activity incubated for 18 by luciferase reporter gene assay; conditions: PC-12, filed as modulator, time 18.0 hrs; method in brief: as §2
[17] = target: Nuclear receptor subfamily 4 group A member 3 (Homo sapiens) (UniProt Q92570); assay: Modulation of full length human NOR1 expressed in PC12 cells co-transfected with RXRalpha and luciferase reporter plasmid harboring NBRE response element assessed as increase in luciferase activity incubated for 18 by luciferase reporter gene assay; conditions: PC-12, filed as modulator, time 18.0 hrs; method in brief: as §3

Measured: Activity

Chain of Nuclear receptor subfamily 4immunitygroup A member 1 (Homo sapiens) (P22736 whole entry): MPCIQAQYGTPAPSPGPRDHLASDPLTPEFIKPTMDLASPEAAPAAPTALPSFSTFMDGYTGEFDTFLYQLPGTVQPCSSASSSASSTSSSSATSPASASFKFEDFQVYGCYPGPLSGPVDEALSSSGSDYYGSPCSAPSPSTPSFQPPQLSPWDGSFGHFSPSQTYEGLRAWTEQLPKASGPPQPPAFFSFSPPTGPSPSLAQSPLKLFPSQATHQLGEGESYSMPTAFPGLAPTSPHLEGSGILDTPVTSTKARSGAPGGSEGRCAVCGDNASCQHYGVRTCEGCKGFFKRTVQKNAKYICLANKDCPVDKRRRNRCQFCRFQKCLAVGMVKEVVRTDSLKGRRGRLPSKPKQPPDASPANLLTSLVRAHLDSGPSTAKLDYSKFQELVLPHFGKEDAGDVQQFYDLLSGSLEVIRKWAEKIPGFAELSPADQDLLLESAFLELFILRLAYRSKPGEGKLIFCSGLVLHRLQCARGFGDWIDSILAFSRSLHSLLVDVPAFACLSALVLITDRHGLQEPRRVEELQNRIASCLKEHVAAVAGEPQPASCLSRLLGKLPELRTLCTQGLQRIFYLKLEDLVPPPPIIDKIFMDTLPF
Chain of Nuclear receptor subfamily 4 group A member 3 (Homo sapiens) (Q92570 whole entry): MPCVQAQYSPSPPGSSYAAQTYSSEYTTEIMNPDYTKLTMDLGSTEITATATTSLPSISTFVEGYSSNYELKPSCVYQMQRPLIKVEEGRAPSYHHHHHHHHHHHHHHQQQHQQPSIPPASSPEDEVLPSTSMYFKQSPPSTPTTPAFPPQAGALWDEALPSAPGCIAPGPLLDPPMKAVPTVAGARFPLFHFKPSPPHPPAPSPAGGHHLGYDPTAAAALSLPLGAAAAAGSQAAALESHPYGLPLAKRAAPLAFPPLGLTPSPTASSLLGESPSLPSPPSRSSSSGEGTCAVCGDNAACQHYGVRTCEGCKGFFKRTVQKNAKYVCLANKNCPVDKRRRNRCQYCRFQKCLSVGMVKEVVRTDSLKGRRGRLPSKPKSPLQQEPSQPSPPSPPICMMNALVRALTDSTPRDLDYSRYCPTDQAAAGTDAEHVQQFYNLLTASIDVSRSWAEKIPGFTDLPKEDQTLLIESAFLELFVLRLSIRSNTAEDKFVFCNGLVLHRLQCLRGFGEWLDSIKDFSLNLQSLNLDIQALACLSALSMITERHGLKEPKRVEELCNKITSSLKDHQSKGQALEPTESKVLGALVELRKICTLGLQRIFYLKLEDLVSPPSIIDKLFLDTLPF
Chain of Nuclear receptor subfamily 4 group A member 2 (Homo sapiens) (P43354 whole entry): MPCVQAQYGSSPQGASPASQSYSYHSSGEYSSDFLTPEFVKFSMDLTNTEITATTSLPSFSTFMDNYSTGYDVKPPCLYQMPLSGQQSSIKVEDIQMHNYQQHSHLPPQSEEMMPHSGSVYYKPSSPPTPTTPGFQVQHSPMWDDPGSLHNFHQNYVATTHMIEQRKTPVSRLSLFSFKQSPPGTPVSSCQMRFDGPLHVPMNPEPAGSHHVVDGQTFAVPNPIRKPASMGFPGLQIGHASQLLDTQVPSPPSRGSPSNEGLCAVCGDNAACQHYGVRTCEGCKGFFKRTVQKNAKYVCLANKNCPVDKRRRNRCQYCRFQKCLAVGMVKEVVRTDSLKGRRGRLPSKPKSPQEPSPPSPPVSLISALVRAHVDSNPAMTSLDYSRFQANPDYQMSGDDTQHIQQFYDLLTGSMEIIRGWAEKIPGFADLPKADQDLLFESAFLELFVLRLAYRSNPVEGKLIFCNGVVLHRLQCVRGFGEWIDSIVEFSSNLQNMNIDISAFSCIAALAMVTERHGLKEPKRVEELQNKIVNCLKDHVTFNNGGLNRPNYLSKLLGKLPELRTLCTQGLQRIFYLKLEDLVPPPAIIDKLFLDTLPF

CCN(CC)Cc1cc(Nc2ccnc3cc(Cl)ccc23)ccc1O [AMODIAQUINE]
active: [1] Dose-Dependent Effect | [2] Dose-Dependent Effect | [3] Dose-Dependent Effect | [4] Dose-Dependent Effect | [5] Dose-Dependent Effect | [6] Dose-Dependent Effect | [7] Dose-Dependent Effect | [8] Dose-Dependent Effect | [9] Dose-Dependent Effect | [10] Dose-Dependent Effect | [11] Dose-Dependent Effect | [12] Dose-Dependent Effect | [13] Dose-Dependent Effect | [14] Dose-Dependent Effect | [15] Dose-Dependent Effect | [16] Dose-Dependent Effect | [17] Dose-Dependent Effect

CCN(CC)CCCC(C)Nc1ccnc2cc(Cl)ccc12 (stereo unspecified) [CHLOROQUINE]
active: [1] Dose-Dependent Effect | [2] Dose-Dependent Effect | [3] Dose-Dependent Effect | [4] Dose-Dependent Effect | [5] Dose-Dependent Effect | [6] Dose-Dependent Effect | [7] Dose-Dependent Effect | [8] Dose-Dependent Effect | [9] Dose-Dependent Effect | [10] Dose-Dependent Effect | [11] Dose-Dependent Effect | [12] Dose-Dependent Effect | [13] Dose-Dependent Effect | [14] Dose-Dependent Effect | [15] Dose-Dependent Effect | [16] Dose-Dependent Effect | [17] Dose-Dependent Effect

CCCCCCCC(=O)c1c(O)cc(O)cc1CC(=O)OCC [CYTOSPORONE B]
active: [1] Dose-Dependent Effect | [2] Dose-Dependent Effect | [3] Dose-Dependent Effect | [4] Dose-Dependent Effect | [5] Dose-Dependent Effect | [6] Dose-Dependent Effect | [7] Dose-Dependent Effect | [8] Dose-Dependent Effect | [9] Dose-Dependent Effect | [10] Dose-Dependent Effect | [11] Dose-Dependent Effect | [12] Dose-Dependent Effect | [13] Dose-Dependent Effect | [14] Dose-Dependent Effect | [15] Dose-Dependent Effect | [16] Dose-Dependent Effect | [17] Dose-Dependent Effect
